Holding throughout (type): functional
Assay [1] deals with Rattus norvegicus. Nature of the assay: Compound was tested for hypolipidemic activity in male Sprague-Dawley rats by measuring amount of liver triglyceride after administration of 200 mg dose per kg of diet. The method in brief:
(§1)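 Orotic acid liver-lipid model: groups of six male Sprague-Dawley rats unless noted. Test compound mixed into the orotic acid diet at the stated mg/kg diet. Diet and water ad libitum for 14 days, with growth and diet intake monitored. Impaired growth with normal intake was taken as toxicity. At sacrifice, liver homogenized in cold 0.63 M phosphate buffer, pH 7.4. Liver triglyceride and cholesterol reported as mg/g wet liver.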

The subject of assay [2] is Rattus norvegicus. Nature of the assay: Compound was tested for hypolipidemic activity in male Sprague-Dawley rats by measuring amount of liver triglyceride after administration of 600 mg dose per kg of diet. The method in brief:
as §1

For assay [3], the system named is Rattus norvegicus. Nature of the assay: Compound was tested for hypolipidemic activity in male Sprague-Dawley rats by measuring change in body weight after administration of 600 mg dose per kg of diet. Summed up: as §1
Assay [4] relates to Rattus norvegicus. Put plainly: Compound was tested for hypolipidemic activity in male Sprague-Dawley rats by measuring change in body weight after administration of 100 mg dose per kg of diet. The method in brief:
as §1

Assay [5] is filed under the species Rattus norvegicus. Put plainly: The activity relative to DPTH in liver triglyceride. The method in brief:
(§2)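 Relative activity is the midpoint dose from the orotic acid rat dose-response curves compared against DPTH, with DPTH set to 1.00. Calculated separately for liver cholesterol and for liver triglyceride.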

Assay [6] has as its system Rattus norvegicus. Nature of the assay: Compound was tested for hypolipidemic activity in male Sprague-Dawley rats by measuring amount of liver cholesterol after administration of 600 mg dose per kg of diet. The method in brief:
as §1

In assay [7] the test system is Rattus norvegicus. Put plainly: Compound was tested for hypolipidemic activity in male Sprague-Dawley rats by measuring amount of liver cholesterol after administration of 400 mg dose per kg of diet. The method in brief:
as §1

The test system of assay [8] is Rattus norvegicus. Put plainly: Compound was tested for hypolipidemic activity in male Sprague-Dawley rats by measuring change in body weight after administration of 200 mg dose per kg of diet. The method in brief:
as §1

Assay [9] concerns Rattus norvegicus. Nature of the assay: Compound was tested for hypolipidemic activity in male Sprague-Dawley rats by measuring amount of liver triglyceride after administration of 400 mg dose per kg of diet. The method in brief: as §1
For assay [10], the system named is Rattus norvegicus. Nature of the assay: Compound was tested for hypolipidemic activity in male Sprague-Dawley rats by measuring change in body weight after administration of 400 mg dose per kg of diet. Summed up: as §1
The species entered for assay [11] is Rattus norvegicus. Nature of the assay: The activity relative to DPTH in liver cholesterol. Summed up:
as §2

For assay [12], the system named is Rattus norvegicus. Nature of the assay: Compound was tested for hypolipidemic activity in male Sprague-Dawley rats by measuring amount of liver cholesterol after administration of 100 mg dose per kg of diet. The method in brief: as §1
In assay [13] the test system is Rattus norvegicus. Put plainly: Compound was tested for hypolipidemic activity in male Sprague-Dawley rats by measuring amount of liver cholesterol after administration of 200 mg dose per kg of diet. The method in brief: as §1
The species named for assay [14] is Rattus norvegicus. Nature of the assay: The concentration required to reduce liver cholesterol half-way from the average orotic acid level to the basal level. Summed up: (§3)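 Dose-response testing in the 14-day orotic acid diet model, six male Sprague-Dawley rats per group. Midpoint dose (mg/kg diet) read from dose-response curves as the dietary level that brings liver cholesterol or triglyceride half-way between the orotic-acid-fed control and a basal control given no orotic acid.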

Assay [15] deals with Rattus norvegicus. Nature of the assay: Compound was tested for hypolipidemic activity in male Sprague-Dawley rats by measuring amount of liver triglyceride after administration of 100 mg dose per kg of diet. The method in brief:
as §1

The species named for assay [16] is Rattus norvegicus. Nature of the assay: The concentration required to reduce liver triglyceride half-way from the average orotic acid level to the basal level. Summed up:
as §3

The species entered for assay [17] is Rattus norvegicus. Put plainly: The activity relative to DPTH. in liver triglyceride. Summed up: as §2
The species entered for assay [18] is Rattus norvegicus. Put plainly: The activity relative to DPTH. […] in liver cholesterol. The method in brief:
as §2

For assay [19], the system named is Rattus norvegicus. Nature of the assay: Compound was tested for hypolipidemic activity in male Sprague-Dawley rats by measuring change in body weight after administration of 750 mg dose per kg of diet. The method in brief:
as §1

Assay [20] concerns Rattus norvegicus. Put plainly: Compound was tested for hypolipidemic activity in male Sprague-Dawley rats by measuring amount of liver triglyceride after administration of 750 mg dose per kg of diet. The method in brief:
as §1

Assay [21] relates to Rattus norvegicus. Nature of the assay: Compound was tested for hypolipidemic activity in male Sprague-Dawley rats by measuring amount of liver cholesterol after administration of 750 mg dose per kg of diet. The method in brief: as §1
For assay [22], the system named is Rattus norvegicus. Nature of the assay: Compound was tested for hypolipidemic activity in male Sprague-Dawley rats by measuring amount of liver cholesterol after administration of 770 mg dose per kg of diet. The method in brief: as §1
The test system of assay [23] is Rattus norvegicus. Put plainly: Compound was tested for hypolipidemic activity in male Sprague-Dawley rats by measuring amount of liver triglyceride after administration of 770 mg dose per kg of diet. The method in brief: as §1
Assay [24] relates to Rattus norvegicus. Nature of the assay: Compound was tested for hypolipidemic activity in male Sprague-Dawley rats by measuring change in body weight after administration of 770 mg dose per kg of diet. Summed up:
as §1

For assay [25], the system named is Rattus norvegicus. Nature of the assay: Compound was tested for hypolipidemic activity in male Sprague-Dawley rats by measuring amount of liver cholesterol after administration of 729 mg dose per kg of diet. Summed up:
as §1

Assay [26] concerns Rattus norvegicus. Put plainly: Compound was tested for hypolipidemic activity in male Sprague-Dawley rats by measuring amount of liver triglyceride after administration of 729 mg dose per kg of diet. Summed up:
as §1

Assay [27] concerns Rattus norvegicus. Nature of the assay: Compound was tested for hypolipidemic activity in male Sprague-Dawley rats by measuring change in body weight after administration of 729 mg dose per kg of diet. The method in brief:
as §1

Assay [28] relates to Rattus norvegicus. Nature of the assay: Compound was tested for hypolipidemic activity in male Sprague-Dawley rats by measuring amount of liver triglyceride after administration of 735 mg dose per kg of diet. Summed up:
as §1

The test system of assay [29] is Rattus norvegicus. Put plainly: Compound was tested for hypolipidemic activity in male Sprague-Dawley rats by measuring change in body weight after administration of 735 mg dose per kg of diet. The method in brief: as §1
Assay [30] deals with Rattus norvegicus. Put plainly: Compound was tested for hypolipidemic activity in male Sprague-Dawley rats by measuring amount of liver cholesterol after administration of 735 mg dose per kg of diet. Summed up: as §1
Assay [31] deals with Rattus norvegicus. Nature of the assay: Compound was tested for hypolipidemic activity in male Sprague-Dawley rats by measuring amount of liver cholesterol after administration of 635 mg dose per kg of diet. Summed up: as §1
The test system of assay [32] is Rattus norvegicus. Nature of the assay: Compound was tested for hypolipidemic activity in male Sprague-Dawley rats by measuring amount of liver triglyceride after administration of 635 mg dose per kg of diet. The method in brief: as §1
For assay [33], the system named is Rattus norvegicus. Nature of the assay: Compound was tested for hypolipidemic activity in male Sprague-Dawley rats by measuring change in body weight after administration of 635 mg dose per kg of diet. Summed up: as §1

As to `O=C1NC(=S)NC1(c1ccccn1)c1ccccn1`, the “Liver TG” value in the assay with Rattus norvegicus [1] was 72 mg/g; with Rattus norvegicus [2], 16 mg/g; in the assay on Rattus norvegicus [9] it was 28 mg/g; in the assay on Rattus norvegicus [15] it was 100 mg/g. Further, the Body weight change in the assay on Rattus norvegicus [3] is 132 g; in the assay with Rattus norvegicus [4] it was 180 g; in the assay on Rattus norvegicus [8], 181 g; in the assay on Rattus norvegicus [10], 203 g. In addition, the Relative activity worked out at 0.43 in the assay filed under Rattus norvegicus [5] and 1.33 in the assay filed under Rattus norvegicus [11]. The Liver cholesterol with Rattus norvegicus [6] was 3 mg/g; with Rattus norvegicus [7], 2.8 mg/g; in the assay on Rattus norvegicus [12], 17 mg/g; in the assay on Rattus norvegicus [13], 10.3 mg/g. Also, the Midpoint dose in the assay filed under Rattus norvegicus [14] stood at 180 mg/kg; in the assay filed under Rattus norvegicus [16], 235 mg/kg.
`CCCCN1C(=O)C(c2ccccc2)(c2ccccc2)NC1=S`: the results for the “Liver TG” value in the assay with Rattus norvegicus [1], with Rattus norvegicus [2] and in the assay with Rattus norvegicus [9] were 97 mg/g, 19 mg/g and 70 mg/g, respectively. For the same compound, the results for the Body weight change with Rattus norvegicus [3], in the assay with Rattus norvegicus [8] and in the assay with Rattus norvegicus [10] were 134 g, 185 g and 210 g, respectively. Moreover, the figures for the Relative activity in the assay filed under Rattus norvegicus [5] and in the assay listed under Rattus norvegicus [11] were 0.22 and 0.71, respectively. In addition, the Liver cholesterol stood at 4.2 mg/g with Rattus norvegicus [6], 10.7 mg/g with Rattus norvegicus [7] and 17.8 mg/g in the assay with Rattus norvegicus [13]. Also, the TG in the assay filed under Rattus norvegicus [17] was found to be 0.22; in the assay filed under Rattus norvegicus [16] it was 450 mg kg-1 diet. In addition, the Cholesterol in the assay listed under Rattus norvegicus [18] amounted to 0.71; in the assay filed under Rattus norvegicus [14], 340 mg kg-1 diet. The figures for the Midpoint dose in the assay listed under Rattus norvegicus [14] and in the assay filed under Rattus norvegicus [16] were 340 mg/kg and 450 mg/kg, respectively.
On to `O=C1NC(=S)NC1(c1ccc(Cl)cc1)c1ccc(Cl)cc1`, for which, in the assay with Rattus norvegicus [19], the Body weight change is recorded as 91 g. In addition, the “Liver TG” value with Rattus norvegicus [20] worked out at 82 mg/g. Also, the Liver cholesterol in the assay on Rattus norvegicus [21] was 13.2 mg/g.
In the assay on Rattus norvegicus [22], `O=C1N(c2ccccc2)C(=S)NC1(c1ccccc1)c1ccccc1` had a Liver cholesterol of 8.6 mg/g. In the assay with Rattus norvegicus [23], the “Liver TG” value worked out at 42 mg/g. The compound further showed a Body weight change in the assay on Rattus norvegicus [24] of 91 g.
With `CCCCN1C(=O)C(c2ccccn2)(c2ccccn2)NC1=S`, the Liver cholesterol with Rattus norvegicus [25] is 12.2 mg/g. Further, the “Liver TG” value in the assay with Rattus norvegicus [26] is 85 mg/g. Further, the Body weight change in the assay on Rattus norvegicus [27] is 140 g.
As for `COc1ccc(C2(c3ccc(OC)cc3)NC(=S)NC2=O)cc1`, in the assay on Rattus norvegicus [28], the “Liver TG” value was determined as 82 mg/g. This compound also yielded a Body weight change with Rattus norvegicus [29] of 135 g. This compound also displayed a Liver cholesterol with Rattus norvegicus [30] of 21.6 mg/g.
For `COc1ccc(C2(c3ccccc3)NC(=S)NC2=O)cc1` (racemic), the Liver cholesterol with Rattus norvegicus [31] is 23.1 mg/g. In addition, the “Liver TG” value in the assay with Rattus norvegicus [32] stood at 70 mg/g. In the assay on Rattus norvegicus [33], this compound showed a Body weight change of 144 g.
Regarding `O=C1NC(=S)NC1(c1ccccc1)c1ccc(O)cc1` (racemic), the Liver cholesterol in the assay with Rattus norvegicus [31] stood at 9.1 mg/g. The “Liver TG” value with Rattus norvegicus [32] is 48 mg/g. Also, in the assay on Rattus norvegicus [33], the Body weight change is reported as 130 g.
For `O=C1NC(=S)NC1(c1ccccc1)c1ccccc1` [THIOPHENYTOIN], in the assay with Rattus norvegicus [2], the “Liver TG” value came to 16 mg/g. The compound further showed a Body weight change in the assay with Rattus norvegicus [3] of 136 g. The Relative activity in the assay filed under Rattus norvegicus [5] and in the assay filed under Rattus norvegicus [11] was 1 in each case. The same compound had a Liver cholesterol with Rattus norvegicus [6] of 3 mg/g. For the same compound, the figures for the Midpoint dose in the assay filed under Rattus norvegicus [14] and in the assay filed under Rattus norvegicus [16] were 240 mg/kg and 100 mg/kg, respectively.

The values above are taken from ChEMBL document CHEMBL1123188, “5,5-Diaryl-2-thiohydantoins and 5,5-diaryl-N3-substituted-2-thiohydantoins as potential hypolipidemic agents” (1986).
